Drawing on ChEMBL document CHEMBL1139704, “Discovery of potent inhibitors of pseudomonal quorum sensing via pharmacophore modeling and in silico screening” (Bioorg Med Chem Lett, 2006), this text covers IC50 and Activity for four compounds.

What all share (format): functional, organism-based
Assay [1] concerns Pseudomonas aeruginosa. Nature of the assay: Inhibition of pyocyanin production in Pseudomonas aeruginosa ATCC 9027. In a few lines: (§1)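 Overnight nutrient broth cultures were pelleted, resuspended, grown to mid-log phase (OD600 0.3–0.5), and diluted to OD600 0.05. Cultures were exposed to compound in water at 50.00, 25.00, 10.00, 5.00, 2.50, 1.00, 0.10, 0.001 or zero final concentration, shaken 18 h at 37 C. Viable cells were counted, and the pellet OD600 was used to normalise pigment per bacterial OD unit.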

In assay [2] the test system is Pseudomonas aeruginosa. Briefly: Inhibition of pyoverdin production in Pseudomonas aeruginosa ATCC 9027. The essentials:
as §1

Assay [3] concerns Pseudomonas aeruginosa. Nature of the assay: Inhibition of pyocyanin production in Pseudomonas aeruginosa. In a few lines:
as §1

For assay [4], the system named is Pseudomonas aeruginosa. Nature of the assay: Inhibition of pyoverdin production in Pseudomonas aeruginosa. In a few lines:
as §1

The source made the active and inactive calls. No cut-off for these calls is given here.

With PHENYL MERCURIC NITRATE, the IC50 in assay [1] stood at 3240 nM; in assay [2] it was 3980 nM; in assay [3], 3020 nM; in assay [4], 3160 nM.
With `CCOP(=O)(OCC)O/N=C(/C)c1cccc(C)c1`, the outcome in assay [3] and in assay [4] was inactive.
As for “triethylplumbyl 4-methylbenzenesulfonate”, the 50% inhibitory concentration (IC50) in assay [1] is 158 nM; in assay [2] it was 794 nM; in assay [3], 282 nM; in assay [4], 355 nM.
For THIMEROSAL, in that order: 3160 nM, 3170 nM, 708 nM and 603 nM.

The term IC50 denotes the midpoint of a concentration-inhibition curve.
